{
  "source": "paper PMC3517184",
  "about": "(Bioorganic & medicinal chemistry, 2012)",
  "key": {"cell viability": {"system": "cell viability", "test": "WST-1 cell viability / toxicity assay", "format": "cell-based", "settings": "up to 10.0 μM", "summary_of_the_method": "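Cells are seeded at 2×10^4 per well and cultured 24 h at 37°C, then moved to serum-free medium with vehicle or test compound at various concentrations for 24 h. Premixed WST-1 reagent is added, and after 30 min at 37°C absorbance is read at 490 nm.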"}, "[1]": {"system": "LPS-induced activation of NF-κB", "test": "NF-κB dual luciferase reporter assay in BV-2 microglial cells", "format": "cell-based", "summary_of_the_method": "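NF-κB dual-luciferase reporter BV-2 microglia are kept in DMEM with 10% FBS, penicillin, streptomycin and puromycin (3 μg/mL). After 24 h seeding, medium is switched to Opti-MEM with 0.5% FBS. Test compound is added, then LPS at 200 ng/mL for 24 h. Dual-Glo luminescence is read, and the firefly/Renilla ratio is taken as NF-κB activity.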"}, "TLR1/TLR2": {"target": "TLR1/TLR2 (Mus musculus, UniProt Q9EPQ1+Q9QUN7)", "sequence (Q9EPQ1 26-795)": "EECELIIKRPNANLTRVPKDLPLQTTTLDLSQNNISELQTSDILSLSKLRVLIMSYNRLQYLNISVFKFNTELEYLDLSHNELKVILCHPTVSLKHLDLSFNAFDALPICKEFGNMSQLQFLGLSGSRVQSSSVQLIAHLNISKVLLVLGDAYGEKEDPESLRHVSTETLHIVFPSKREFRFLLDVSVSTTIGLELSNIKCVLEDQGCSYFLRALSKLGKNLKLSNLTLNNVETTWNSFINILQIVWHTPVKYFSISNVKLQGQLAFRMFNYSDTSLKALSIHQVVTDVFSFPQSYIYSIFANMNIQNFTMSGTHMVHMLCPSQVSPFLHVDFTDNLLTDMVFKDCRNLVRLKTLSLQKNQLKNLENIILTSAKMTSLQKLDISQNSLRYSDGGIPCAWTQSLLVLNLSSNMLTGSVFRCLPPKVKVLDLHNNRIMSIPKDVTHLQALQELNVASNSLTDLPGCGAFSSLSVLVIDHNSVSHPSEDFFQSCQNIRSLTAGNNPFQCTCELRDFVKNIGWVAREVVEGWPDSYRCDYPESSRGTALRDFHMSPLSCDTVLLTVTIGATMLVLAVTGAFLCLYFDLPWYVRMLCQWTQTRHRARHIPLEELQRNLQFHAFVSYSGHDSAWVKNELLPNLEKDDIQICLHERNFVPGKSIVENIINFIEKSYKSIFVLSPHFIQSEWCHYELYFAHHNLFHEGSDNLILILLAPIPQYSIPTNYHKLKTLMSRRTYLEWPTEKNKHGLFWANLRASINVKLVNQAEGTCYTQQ", "sequence (Q9QUN7 25-784)": "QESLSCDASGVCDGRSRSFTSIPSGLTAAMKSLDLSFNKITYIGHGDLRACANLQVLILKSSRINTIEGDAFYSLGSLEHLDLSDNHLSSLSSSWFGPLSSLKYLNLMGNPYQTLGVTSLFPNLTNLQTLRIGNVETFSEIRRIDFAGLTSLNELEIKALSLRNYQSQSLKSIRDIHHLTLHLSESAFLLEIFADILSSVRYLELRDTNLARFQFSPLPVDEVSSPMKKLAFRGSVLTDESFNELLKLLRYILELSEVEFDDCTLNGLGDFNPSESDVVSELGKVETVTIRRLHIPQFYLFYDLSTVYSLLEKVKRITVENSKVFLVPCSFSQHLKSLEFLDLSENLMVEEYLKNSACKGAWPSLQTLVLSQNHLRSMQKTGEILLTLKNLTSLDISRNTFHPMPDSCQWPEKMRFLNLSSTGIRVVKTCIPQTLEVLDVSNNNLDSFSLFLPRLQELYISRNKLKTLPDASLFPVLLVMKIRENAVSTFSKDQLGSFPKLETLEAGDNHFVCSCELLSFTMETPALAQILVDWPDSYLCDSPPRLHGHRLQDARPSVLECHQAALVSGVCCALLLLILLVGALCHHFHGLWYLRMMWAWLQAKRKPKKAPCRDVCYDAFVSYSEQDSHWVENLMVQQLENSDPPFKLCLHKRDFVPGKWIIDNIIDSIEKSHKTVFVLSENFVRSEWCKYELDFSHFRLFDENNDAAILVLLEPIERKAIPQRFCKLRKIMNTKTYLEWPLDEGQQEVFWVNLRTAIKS", "test": "TLR specificity test, NO production induced by Pam3CSK4 in RAW 264.7 cells", "format": "cell-based, murine", "settings": "0.6 μM"}, "TLR3": {"target": "T1, TLR3 (Mus musculus, UniProt Q99MB1)", "T1 sequence (Q99MB1 26-905)": "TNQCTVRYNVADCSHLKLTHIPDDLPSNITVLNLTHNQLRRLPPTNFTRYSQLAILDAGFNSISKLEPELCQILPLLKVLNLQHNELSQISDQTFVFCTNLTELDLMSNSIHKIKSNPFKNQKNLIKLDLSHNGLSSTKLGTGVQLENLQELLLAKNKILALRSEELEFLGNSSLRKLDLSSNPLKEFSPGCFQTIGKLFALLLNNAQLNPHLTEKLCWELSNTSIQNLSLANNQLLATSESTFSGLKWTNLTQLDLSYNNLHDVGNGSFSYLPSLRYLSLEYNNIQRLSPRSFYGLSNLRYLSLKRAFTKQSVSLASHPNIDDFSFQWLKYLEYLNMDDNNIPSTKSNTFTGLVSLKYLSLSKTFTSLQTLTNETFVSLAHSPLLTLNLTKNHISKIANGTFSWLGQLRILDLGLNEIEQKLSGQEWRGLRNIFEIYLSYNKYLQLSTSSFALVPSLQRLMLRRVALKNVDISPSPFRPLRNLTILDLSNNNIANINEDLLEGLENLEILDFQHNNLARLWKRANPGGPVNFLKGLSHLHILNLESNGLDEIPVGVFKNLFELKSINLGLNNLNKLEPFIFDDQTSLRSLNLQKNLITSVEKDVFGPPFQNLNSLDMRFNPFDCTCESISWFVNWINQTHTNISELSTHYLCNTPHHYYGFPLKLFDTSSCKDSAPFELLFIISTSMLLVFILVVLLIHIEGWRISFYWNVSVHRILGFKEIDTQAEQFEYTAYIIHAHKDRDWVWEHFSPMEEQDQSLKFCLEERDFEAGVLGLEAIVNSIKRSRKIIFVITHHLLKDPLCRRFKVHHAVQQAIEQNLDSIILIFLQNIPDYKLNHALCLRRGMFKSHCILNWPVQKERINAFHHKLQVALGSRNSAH", "test": "TLR specificity test, NO production induced by poly", "format": "cell-based, murine", "settings": "0.6 μM, RAW 264.7 cells, poly(I:C)"}, "TLR7/8": {"system": "TLR7/8", "test": "TLR specificity test, NO production induced by R848 in RAW 264.7 cells", "format": "cell-based, murine", "settings": "0.6 μM"}, "TLR2/TLR6 heterodimer": {"target": "TLR2/TLR6 heterodimer (Mus musculus, UniProt Q9EPW9+Q9QUN7)", "sequence (Q9QUN7 25-784)": "as the sequence (Q9QUN7 25-784) above", "sequence (Q9EPW9 28-795)": "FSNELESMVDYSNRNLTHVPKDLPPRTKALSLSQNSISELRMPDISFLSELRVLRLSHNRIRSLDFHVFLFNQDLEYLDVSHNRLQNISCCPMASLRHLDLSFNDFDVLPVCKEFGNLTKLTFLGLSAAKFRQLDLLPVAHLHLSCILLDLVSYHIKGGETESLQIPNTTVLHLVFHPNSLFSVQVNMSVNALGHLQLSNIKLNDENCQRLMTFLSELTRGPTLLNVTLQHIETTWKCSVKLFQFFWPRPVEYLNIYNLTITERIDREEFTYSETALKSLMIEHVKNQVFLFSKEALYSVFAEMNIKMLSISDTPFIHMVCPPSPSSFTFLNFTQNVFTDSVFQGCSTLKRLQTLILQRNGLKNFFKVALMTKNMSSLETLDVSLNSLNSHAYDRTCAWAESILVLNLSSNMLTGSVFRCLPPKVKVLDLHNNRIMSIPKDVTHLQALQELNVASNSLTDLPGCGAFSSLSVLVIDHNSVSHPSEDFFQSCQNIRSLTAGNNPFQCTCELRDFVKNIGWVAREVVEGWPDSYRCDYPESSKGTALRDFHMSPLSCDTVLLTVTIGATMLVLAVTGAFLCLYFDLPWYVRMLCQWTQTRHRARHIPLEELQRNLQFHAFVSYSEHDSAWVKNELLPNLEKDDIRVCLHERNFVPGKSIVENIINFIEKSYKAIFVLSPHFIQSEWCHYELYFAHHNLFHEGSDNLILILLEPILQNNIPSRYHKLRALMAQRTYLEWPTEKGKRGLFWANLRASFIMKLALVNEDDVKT", "test": "TLR specificity test, NO production induced by FSL-1 in RAW 264.7 cells", "format": "cell-based, murine", "settings": "0.6 μM"}, "[2]": {"system": "LPS-induced NO production in RAW 264.7 macrophage cells", "test": "Inhibition of LPS-induced NO production in RAW 264.7 macrophage cells", "format": "cell-based, murine"}, "[3]": {"system": "LPS-induced IL-1β production", "test": "LPS-induced IL-1β production in RAW 264.7 cells", "format": "cell-based, murine", "settings": "ELISA", "summary_of_the_method": "(§1)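 RAW 264.7 macrophages are grown in RPMI 1640 with 10% FBS, penicillin and streptomycin at 37°C and 5% CO2. Cells are pretreated with or without LPS, then given test compound (10 mM DMSO stock). After 24 h, supernatants are clarified and cells are lysed, with both stored at −80°C. ELISA measures TNF-α in medium and IL-1β in lysate, with IL-1β normalized to total protein.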"}, "[4]": {"system": "LPS-induced TNF-α production", "test": "LPS-induced TNF-α production in RAW 264.7 cells", "format": "cell-based, murine", "settings": "ELISA", "summary_of_the_method": "as §1"}},
  "data": [
    {"molecule": "COC(=O)C(=Cc1ccccc1[N+](=O)[O-])C(=O)OC", "note": "[Compound 1, Dimethyl 2-(2-nitrobenzylidene)malonate]", "values": [
      {"measurement": "cytotoxicity (WST-1 toxicity assay)", "setting": "cell viability", "value": "did not show significant toxicity"},
      {"measurement": "IC50", "setting": "[1]; Mus musculus, BV-2, 24 h, read-out: IC50, inhibition of LPS-induced NF-κB reporter activity", "value": "5.92 ± 0.14", "unit": "µM"},
      {"measurement": "inhibition of TLR1/TLR2 signaling (NO production)", "setting": "TLR1/TLR2", "value": "negligible inhibition"},
      {"measurement": "inhibition of TLR3 signaling (NO production)", "setting": "TLR3", "value": "negligible inhibition"},
      {"measurement": "inhibition of TLR7/8 signaling (NO production)", "setting": "TLR7/8", "value": "negligible inhibition"},
      {"measurement": "effect on signal via TLR2/TLR6 heterodimer (NO production)", "setting": "TLR2/TLR6 heterodimer", "value": "reduced the signal"}
    ]},
    {"molecule": "COC(=O)C(=Cc1ccccc1)C(=O)OC", "note": "[Compound 2, Dimethyl 2-benzylidenemalonate]", "values": [
      {"measurement": "decrease of activity relative to 1 (NO production)", "setting": "[2]; absence of any substituent on the benzene ring", "value": "greater than 2 fold"}
    ]},
    {"molecule": "COC(=O)C(Cc1ccccc1[N+](=O)[O-])C(=O)OC", "note": "[Compound 22, Dimethyl 2-(2-nitrobenzyl) malonate]", "values": [
      {"measurement": "inhibition of LPS-induced NO production", "setting": "[2]; RAW 264.7 cells, at the tested concentrations (Figure 1A)", "value": "negligible inhibition"},
      {"measurement": "effect on LPS-induced NF-κB activation", "setting": "[1]; BV-2 cells, concentrations up to 10 μM", "value": "did not alter"},
      {"measurement": "effect on IL-1β production", "setting": "[3]", "value": "did not affect"},
      {"measurement": "effect on TNF-α production", "setting": "[4]", "value": "did not affect"}
    ]}
  ]
}
